{"data": "Assay results collected from several papers", "LCK phosphorylated": "Tyrosine-protein kinase Lck, phosphorylated (LCK, Homo sapiens, UniProt P06239)", "LCK": "Tyrosine-protein kinase Lck (LCK, Homo sapiens, UniProt P06239)", "note": "Each line is one published result; the experiments were not run side by side."}
{"Structure (SMILES)": "CNC(=O)c1cc2c(Oc3ccc(NC(=O)C4(C(=O)Nc5ccc(F)cc5)CC4)cc3)ccnc2cc1OC", "target": "LCK phosphorylated", "read-out": "enzyme activity", "action": "inhibitor", "technique": "radiometric", "concentration": "1 µM", "endpoint": "inhibition", "value": "97%"}
{"Structure (SMILES)": "CC/C(=N\\NC(=O)NCc1cccc(O)c1)c1ccc(O)c(C)c1O", "target": "LCK", "read-out": "enzyme activity", "action": "inhibitor", "concentration": "0.1 µM", "endpoint": "inhibition", "value": "2%"}
{"Structure (SMILES)": "COc1cc2ncnc(Nc3ccc(Oc4ccccc4)c(C)c3C)c2cc1OC", "target": "LCK", "read-out": "enzyme activity", "action": "inhibitor", "concentration": "1 µM", "endpoint": "inhibition", "value": "83%"}
{"Structure (SMILES)": "COc1cc(-c2cn(C3CCc4c(F)cccc4N(CC(F)(F)F)C3=O)nn2)ccc1-n1cnc(C)c1 (stereo not shown)", "target": "LCK", "read-out": "cell-free assay", "technique": "competition with immobilised ligand", "concentration": "1 µM", "endpoint": "remaining binding", "value": "100%"}
{"Structure (SMILES)": "Cc1ccc(C(=O)NCc2ccsc2)cc1C#Cc1cn(C(C)C)c2ncnc(N)c12", "target": "LCK", "read-out": "enzyme activity", "action": "inhibitor", "concentration": "1 µM", "endpoint": "activity vs control", "value": "3%"}
{"Structure (SMILES)": "CNCc1ccc(-c2cc(-c3nc(-c4ccc(S(=O)(=O)C(C)C)cc4)cnc3N)on2)cc1", "target": "LCK", "read-out": "enzyme activity", "action": "inhibitor", "concentration": "2 µM", "endpoint": "inhibition", "value": "64%"}
{"Structure (SMILES)": "Cc1cc(-n2nc(Cc3cc(F)cc(C(F)(F)F)c3)nc2C)ccc1C(N)=O", "target": "LCK", "read-out": "cell-free assay", "technique": "competition with immobilised ligand", "concentration": "1 µM", "endpoint": "remaining binding", "value": "100%"}
{"Structure (SMILES)": "CN(c1nccc(-c2cnn3ncccc23)n1)C1CC1", "target": "LCK", "read-out": "cell-free assay", "concentration": "1 µM", "endpoint": "remaining signal", "value": "98%"}
{"Structure (SMILES)": "CN(C)CC#Cc1ccc(OCCCc2sc(N3CCc4cccc(C(=O)Nc5nc6ccccc6s5)c4C3)nc2C(=O)O)c(F)c1", "target": "LCK", "read-out": "cell-free assay", "technique": "competition with immobilised ligand", "concentration": "1 µM", "endpoint": "remaining binding", "value": "100%"}
{"Structure (SMILES)": "CCOc1cc(-c2nncn2C)ccc1Nc1ncc2cc(C)nc(NCC(C)(C)C)c2n1", "target": "LCK", "read-out": "enzyme activity", "action": "inhibitor", "technique": "FRET", "concentration": "1 µM", "endpoint": "inhibition", "value": "< 15%"}
{"Structure (SMILES)": "FC(F)(F)Oc1cccc(-c2cnc3ccc(-c4ccncc4)nn23)c1", "target": "LCK", "read-out": "enzyme activity", "action": "inhibitor", "technique": "radiometric", "concentration": "5 µM", "endpoint": "activity vs control", "value": "25%"}
{"Structure (SMILES)": "C[C@@H](c1cccc(C#N)c1)n1cc(Cl)cc(C(N)=O)c1=N", "target": "LCK", "read-out": "binding", "technique": "competition with immobilised ligand", "concentration": "1 µM", "endpoint": "remaining binding", "value": "90%"}
{"Structure (SMILES)": "N[C@H]1CCN(c2nccc(-c3cnn4ncccc34)n2)C1", "target": "LCK", "read-out": "cell-free assay", "concentration": "1 µM", "endpoint": "remaining signal", "value": "90%"}
{"Structure (SMILES)": "Cc1cc(NC(=O)c2cccc3cc(-c4cccc5[nH]nc(N)c45)ccc23)ccc1F", "target": "LCK phosphorylated", "read-out": "enzyme activity", "action": "inhibitor", "concentration": "0.1 µM", "endpoint": "activity vs control", "value": "88%"}
{"Structure (SMILES)": "CC(=O)C1=C(C)N(c2cccc(C(F)(F)F)c2)C(=O)N[C@@H]1c1ccc(C#N)nc1", "target": "LCK", "read-out": "cell-free assay", "technique": "competition with immobilised ligand", "concentration": "1 µM", "endpoint": "remaining binding", "value": "100%"}
{"Structure (SMILES)": "C=CC(=O)Nc1cc(Nc2nccc(Nc3cc(Cl)c(F)cc3C(C)(C)O)n2)c(OC)cc1N1CC[C@@H](N(C)C)C1", "target": "LCK phosphorylated", "read-out": "enzyme activity", "action": "inhibitor", "concentration": "1 µM", "endpoint": "inhibition", "value": "5%"}
{"Structure (SMILES)": "c1cc(-c2cnn3cc(-c4ccc(OCCN5CCCCC5)cc4)cnc23)ccn1", "target": "LCK", "read-out": "enzyme activity", "action": "inhibitor", "concentration": "0.5 µM", "endpoint": "activity vs control", "value": "51.8%"}
{"Structure (SMILES)": "CNc1cccc2cc(C(=O)Nc3ccc(C(=O)O)cc3)c(=O)[nH]c12", "target": "LCK", "read-out": "enzyme activity", "action": "inhibitor", "concentration": "10 µM", "endpoint": "inhibition", "value": "0.91%"}
{"Structure (SMILES)": "CCCS(=O)(=O)Nc1ccc(F)c(C(=O)c2c[nH]c3ncc(-c4ccc(Cl)cc4)cc23)c1F", "target": "LCK", "read-out": "enzyme activity", "action": "inhibitor", "concentration": "1 µM", "endpoint": "inhibition", "value": "< 10%"}
{"Structure (SMILES)": "O=C1c2ccccc2-c2n[nH]c3cccc1c23", "target": "LCK", "read-out": "enzyme activity", "action": "inhibitor", "concentration": "0.5 µM", "endpoint": "activity vs control", "value": "97.1%"}
{"Structure (SMILES)": "O=C(Nc1cccnn1)N1CC(C/C=C/c2cncc(Oc3ccc(C(F)(F)F)cn3)n2)C1", "target": "LCK", "read-out": "cell-free assay", "technique": "competition with immobilised ligand", "concentration": "1 µM", "endpoint": "remaining binding", "value": "100%"}
{"Structure (SMILES)": "Cc1ccc(Nc2nccc(N(C)c3ccc4c(C)n(C)nc4c3)n2)cc1S(N)(=O)=O", "target": "LCK", "read-out": "enzyme activity", "action": "inhibitor", "concentration": "10 µM", "endpoint": "inhibition", "value": "99%"}
{"Structure (SMILES)": "CN(C)C1CCN(CC#Cc2nn(C3CCCC3)c3nc(NCc4ccccc4)ncc23)C1 (stereo not shown)", "target": "LCK", "read-out": "enzyme activity", "action": "inhibitor", "technique": "FRET", "concentration": "1 µM", "endpoint": "inhibition", "value": "31%"}
{"Structure (SMILES)": "CCS(=O)(=O)c1cc2cc(C[C@@](O)(CC(C)(C)c3ccc(F)cc3C(N)=O)C(F)(F)F)[nH]c2cn1", "target": "LCK", "read-out": "cell-free assay", "technique": "competition with immobilised ligand", "concentration": "1 µM", "endpoint": "remaining binding", "value": "81%"}
{"Structure (SMILES)": "COc1cc(/C=C/C(=O)CC(=O)/C=C/c2ccc(O)c(OC)c2)ccc1O", "target": "LCK", "read-out": "enzyme activity", "action": "inhibitor", "concentration": "1 µM", "endpoint": "activity vs control", "value": "80%"}
